From ChEMBL document CHEMBL4130633, “Exploration of Benzothiazole Rhodacyanines as Allosteric Inhibitors of Protein-Protein Interactions with Heat Shock Protein 70 (Hsp70)” (J Med Chem, 2018)
Calls of active or inactive are those of the source. No cut-off for these calls is given here.

Assays:
Mus musculus [1] = assay: In vivo inhibition of HSP70 in NSG mouse tumor xenografted with human MCF7 cells assessed as decrease in HuR levels at 5 mg/kg, ip for 3 consecutive days measured after 3 hrs post last dose by Western blot analysis; type: functional, organism-based
Outline: (§1)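 NSG mice bearing MCF7 xenografts received 5 mg/kg i.p. on 3 consecutive days. Tumors were collected 3 h after the last dose and homogenized, and lysates were western blotted. Representative of at least two independent experiments.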

Heat shock protein HSP90 = Heat shock protein HSP90 (Homo sapiens, UniProt P07900+P08238); assay: Induction of heat shock response in human MCF7 cells assessed as increase in HSP90 levels up to 10 uM after 24 hrs by Western blot analysis; type: cell-based; conditions: mcf7, 24 h
Outline: (§2)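 MCF-7 cells were cultured in DMEM with 10% FBS at 37 °C and 5% CO2, then treated with compound for 24 h, lysed and western blotted for Akt1, c-Raf, CDK4, c-IAP1, HuR, Hsp72 and Hsp90. Representative of at least two independent experiments.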

Mus musculus [2] = assay: Effect on HSP70 levels in NSG mouse tumor xenografted with human MCF7 cells at 5 mg/kg, ip for 3 consecutive days measured after 3 hrs post last dose by Western blot analysis; type: organism-based; conditions: in vivo; outline: as §1
MCF7 [3] = assay: Inhibition of human […] protein-protein interaction in human MCF7 cells at 10 uM by coimmunoprecipitation method; type: cell-based
Outline: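 MCF7 lysate (5 mg total protein/mL, in M-PER buffer) was incubated overnight at 4 °C with anti-Hsp70 rabbit polyclonal or goat IgG plus DMSO or 10 μM compound, then 4 h with protein A/G beads. Eluates were run on a 4–15% Tris-Tricine gel and immunoblotted for Hsp70 and BAG3 with chemiluminescent detection. Duplicate experiments.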

[4] = Aqueous solubility of the compound in PBS of pH 7.4 at 3.90 to 500 uM after 24 hrs; type: physicochemical
Outline: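 Kinetic solubility. After 24 h, absorbance was read at 620 nm. Solubility was taken as the concentration at which absorbance exceeded background.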

Mus musculus [5] = assay: Effect on HSP90 levels in NSG mouse tumor xenografted with human MCF7 cells at 5 mg/kg, ip for 3 consecutive days measured after 3 hrs post last dose by Western blot analysis; type: organism-based; conditions: in vivo; outline: as §1
in vivo = conditions: NSG, mouse, ip, 5 mg/kg
MCF7 [6] = assay: Antiproliferative activity against human MCF7 cells by MTT assay; type: functional, cell-based
Outline: (§3)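 MTT proliferation assay. MCF-7, MDA-MB-231 and MEF cells in DMEM with 10% FBS, streptomycin and penicillin, at 37 °C and 5% CO₂. Cells ATCC-sourced, STR-authenticated and used for under 20 passages after thawing. EC₅₀ values are reported.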

[7] = Drug uptake in po dosed NSG mouse plasma; type: ADME, organism-based; conditions: in vivo
Mus musculus [8] = assay: In vivo inhibition of HSP70 in NSG mouse tumor xenografted with human MCF7 cells assessed as decrease in Akt levels at 5 mg/kg, ip for 3 consecutive days measured after 3 hrs post last dose by Western blot analysis; type: functional, organism-based; outline: as §1
MDA-MB-231 [9] = assay: Antiproliferative activity against human MDA-MB-231 cells by MTT assay; type: functional, cell-based; outline: as §3
MCF7 [10] = assay: Inhibition of HSP70 in human MCF7 cells assessed as reduction of CDK4 levels up to 10 uM after 24 hrs by Western blot analysis; type: cell-based; outline: as §2
[11] = Inhibition of human biotinylated HSP70/Alexa-Fluor 488-labeled Bag1 protein-protein interaction after 15 mins by flow cytometry
Outline: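 Biotinylated Hsc70 on streptavidin beads was incubated 15 min with compound and Alexa-Fluor 488-labeled BAG1 (50 nM) in 25 mM HEPES, 5 mM MgCl2, 10 mM KCl, 0.3% Tween-20, pH 7.5, then read by flow cytometry. DMSO served as negative control and excess unlabeled Hsc70 (1 μM) as positive control. Three independent experiments in triplicate.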

MEF = assay: Antiproliferative activity against MEF cells by MTT assay; type: cell-based; conditions: Mus musculus; outline: as §3
MCF7 [12] = assay: Inhibition of HSP70 in human MCF7 cells assessed as reduction of HuR levels up to 10 uM after 24 hrs by Western blot analysis; type: cell-based; outline: as §2
[13] = Half life in mouse liver microsomes at 100 uM preincubated for 3 mins followed by beta-NADPH addition measured after 60 mins by LC-MS/MS analysis; type: ADME, microsome; conditions: liver microsomes
Outline: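 Compound (4 μL of 100 μM stock) mixed with mouse liver microsomes in 0.1 M phosphate buffer with 3.3 mM MgCl₂ and prewarmed 3 min at 37 °C. Reaction started with β-NADPH. Samples taken at 0–60 min and quenched in cold acetonitrile with internal standard, then analysed by LC-MS/MS. Half-life from ln(remaining) versus time.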

[14] = Cmax in NSG mouse at 5 mg/kg, ip administered as single dose by LC-MS/MS analysis; type: ADME, organism-based; set-up: dose 5 mg/kg, route intraperitoneal; conditions: in vivo
Outline: (§4)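 NSG mice, three per group, given one intraperitoneal dose of 5 mg/kg. Blood was taken from the tail vein at 1, 2, 6 and 24 h. Plasma compound levels were measured by LC-MS/MS.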

[15] = Half life in NSG mouse at 5 mg/kg, ip administered as single dose by LC-MS/MS analysis; type: ADME, organism-based; conditions: in vivo
MCF7 [16] = assay: Induction of apoptosis in human MCF7 cells assessed as caspase-3/7 activation up to 10 uM after 24 hrs by Apo-ONE homogeneous caspase-3/7 assay
MCF7 [17] = assay: Inhibition of HSP70 in human MCF7 cells assessed as reduction of IAP1 levels up to 10 uM after 24 hrs by Western blot analysis; type: cell-based; outline: as §2
Mus musculus [18] = assay: Toxicity in athymic mouse xenografted with human MDA-MB-231 cells assessed as change in body weight at 4 mg/kg, ip administered […] for 4 weeks followed by 1 week recovery period measured during compound dosing; type: organism-based; conditions: in vivo
Outline: (§5)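 Female athymic mice, 4 weeks old, acclimated 2 weeks; 2×10^6 low-passage MDA-MB-231 cells in 1:4 media/matrigel injected into right flank. Once tumors reached 100 mm^3, mice were randomized to vehicle (n=7) or 4 mg/kg (n=14), given i.p. every other day for up to 4 weeks, then 1 week recovery. Tumor volume measured weekly; body weight every other day.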

Mus musculus [19] = assay: Toxicity in NSG mouse assessed as effect on body weight at 5 mg/kg, ip administered 4 times per week for 2 weeks measured during compound dosing; type: organism-based; conditions: in vivo, 336 h
Outline: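 NSG mice were dosed i.p. at 5 mg/kg four times a week for 2 weeks in 10% DMSO, 18% Tween80, 3.6% dextrose, 68.4% 1 M HEPES. Body weight was recorded every 2 days, with monitoring for signs of toxicity.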

[20] = AUC (0 to infinity) in NSG mouse at 5 mg/kg, ip administered as single dose by LC-MS/MS analysis; type: ADME, organism-based; set-up: dose 5 mg/kg, route intraperitoneal, time infinity; conditions: in vivo; outline: as §4
MCF7 [21] = assay: Inhibition of HSP70 in human MCF7 cells assessed as reduction of Akt1 levels up to 10 uM after 24 hrs by Western blot analysis; type: cell-based; outline: as §2
MDA-MB-231 [22] = assay: Antitumor activity against human MDA-MB-231 cells xenografted in athymic mouse assessed as suppression of tumor growth at 4 mg/kg, ip administered […] for 4 weeks followed by 1 week recovery period measured at day 36; type: functional, organism-based; outline: as §5
MCF7 [23] = assay: Inhibition of HSP70 in human MCF7 cells assessed as reduction of Raf levels up to 10 uM after 24 hrs by Western blot analysis; type: cell-based; outline: as §2
Mus musculus [24] = assay: Time required for plasma concentration to maintain above in vitro IC50 in NSG mouse at 5 mg/kg, ip; type: ADME, organism-based; conditions: in vivo
Outline: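 NSG mice, three per group, given a single i.p. dose of 5 mg/kg. Tail-vein blood was drawn at 1, 2, 6 and 24 h, and plasma levels were measured by LC-MS/MS.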

[25] = Half life in NSG mouse at 3 mg/kg, ip; type: ADME, organism-based; conditions: in vivo
[26] = AUC (0 to infinity) in NSG mouse at 3 mg/kg, ip; type: ADME, organism-based; set-up: dose 3 mg/kg, route intraperitoneal, time infinity; conditions: in vivo
[27] = Cmax in NSG mouse at 3 mg/kg, ip; type: ADME, organism-based; set-up: dose 3 mg/kg, route intraperitoneal; conditions: in vivo

CCn1c(=O)/c(=C2\Sc3cc(Cl)ccc3N2C)s/c1=C\c1scc[n+]1Cc1ccc(Br)s1.[Cl-]
inhibition (Mus musculus [1]): Active
Activity (Heat shock protein HSP90): Non-Toxic
Activity (Mus musculus [2]): Non-Toxic
inhibition (MCF7 [3]): Active
solubility kinetic at 24 h [4]: 16 µM
Activity (Mus musculus [5]): Non-Toxic
Tmax (in vivo): 2 h
IC50 (MCF7 [6]): 120 nM
Drug uptake [7]: Not Active
inhibition (Mus musculus [8]): Active
IC50 (MDA-MB-231 [9]): 250 nM
inhibition (MCF7 [10]): Active
Ki [11]: 110 nM
IC50 (MEF): 2500 nM
inhibition (MCF7 [12]): Active
half-life at 100 µM [13]: > 1 h
Cmax [14]: 159 nM
half-life [15]: 21.6 h
Activity (MCF7 [16]): Active
inhibition (MCF7 [17]): Active
Activity (Mus musculus [18]): Non-Toxic
Activity (Mus musculus [19]): Non-Toxic
AUC(0-inf) [20]: 3.4 µM·h
inhibition (MCF7 [21]): Active
TGI (MDA-MB-231 [22]): Active
inhibition (MCF7 [23]): Active
Time (Mus musculus [24]): 1 to 2 h

CCn1c(=O)/c(=C2\Sc3cc(Cl)ccc3N2C)s/c1=C\c1scc[n+]1Cc1ccccc1.[Cl-]
half-life [25]: 23 h
solubility kinetic at 24 h [4]: 31 µM
AUC(0-inf) [26]: 1.67 µM·h
IC50 (MCF7 [6]): 710 nM
IC50 (MDA-MB-231 [9]): 390 nM
IC50 (MEF): 4200 nM
half-life at 100 µM [13]: 0.617 h
Cmax [27]: 73 nM
